Assays:
[1] = system: BT-549; test: Cytotoxicity against human BT549 cells; assay type: cell-based
Outline: (§1)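 NCI 60 human tumour cell line screen, second stage at five concentrations (100, 10, 1.0, 0.1 and 0.01 μM). Continuous drug exposure for 48 h, with cell growth estimated by sulforhodamine B protein staining. GI50 is the drug concentration giving a 50% reduction in net protein increase relative to control cells over the incubation.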

[2] = system: HOP-92; test: Cytotoxicity against human HOP92 cells; assay type: cell-based; outline: as §1
[3] = system: NCI-H460; test: Cytotoxicity against human NCI-H460 cells; assay type: cell-based; outline: as §1
[4] = system: NCI/ADR-RES; test: Cytotoxicity against human NCI/ADR-RES cells; assay type: cell-based; outline: as §1
[5] = system: MCF7; test: Anticancer activity against human MCF7 cells after 48 hrs by sulforhodamine B assay; assay type: functional; conditions: MCF7, 48 h
Outline: (§2)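 NCI 60-cell-line in vitro screen, second stage: five concentration levels (100, 10, 1.0, 0.1 and 0.01 μM) with 48 h continuous drug exposure. Cell growth was estimated by sulforhodamine B protein staining. GI50 is the drug concentration that gives a 50% reduction in net protein increase relative to control cells over the incubation.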

[6] = system: NCI-H23; test: Cytotoxicity against human NCI-H23 cells; assay type: cell-based; outline: as §1
[7] = system: SK-MEL-2; test: Anticancer activity against human SK-MEL-2 cells after 48 hrs by sulforhodamine B assay; assay type: functional; conditions: SK-MEL-2, 48 h; outline: as §2
[8] = system: OVCAR-4; test: Anticancer activity against human OVCAR4 cells after 48 hrs by sulforhodamine B assay; assay type: functional; conditions: OVCAR-4, 48 h; outline: as §2
[9] = system: MDA-MB-435; test: Cytotoxicity against human MDA-MB-435 cells; assay type: cell-based; outline: as §1
[10] = system: U-251; test: Anticancer activity against human U251 cells after 48 hrs by sulforhodamine B assay; assay type: functional; conditions: U-251, 48 h
Outline: (§3)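 NCI 60-cell-line screen, second stage. Five concentration levels (100, 10, 1.0, 0.1 and 0.01 μM), 48 h continuous drug exposure. Cell growth was estimated by sulforhodamine B protein staining. GI50 is the concentration giving a 50% reduction in net protein increase relative to control cells over the drug incubation. Compounds entered this stage after an earlier single-dose screen.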

[11] = system: MDA-MB-468; test: Cytotoxicity against human MDA-MB-468 cells; assay type: cell-based; outline: as §1
[12] = system: NCI-H226; test: Cytotoxicity against human NCI-H226 cells; assay type: cell-based; outline: as §1
[13] = system: NCI-H522; test: Cytotoxicity against human NCI-H522 cells; assay type: cell-based; outline: as §1
[14] = system: NCI-H226; test: Anticancer activity against human NCI-H226 cells after 48 hrs by sulforhodamine B assay; assay type: functional; conditions: NCI-H226, 48 h; outline: as §2
[15] = system: NCI/ADR-RES; test: Anticancer activity against human NCI/ADR-RES cells after 48 hrs by sulforhodamine B assay; assay type: functional; outline: as §2
[16] = system: OVCAR-8; test: Anticancer activity against human OVCAR8 cells after 48 hrs by sulforhodamine B assay; assay type: functional; conditions: OVCAR-8, 48 h; outline: as §2
[17] = system: SNB-19; test: Cytotoxicity against human SNB19 cells; assay type: cell-based
Outline: (§4)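 NCI 60 human tumour cell line screen; five concentration levels (100, 10, 1.0, 0.1 and 0.01 μM), 48 h continuous drug exposure. Cell growth estimated by sulforhodamine B (SRB) protein staining. GI50 taken as the drug concentration giving a 50% reduction in net protein increase relative to control cells over the incubation.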

[18] = system: RXF 393; test: Cytotoxicity against human RXF393 cells; assay type: cell-based; outline: as §1
[19] = system: RPMI-8226; test: Anticancer activity against human RPMI8226 cells after 48 hrs by sulforhodamine B assay; assay type: functional; conditions: RPMI-8226, 48 h; outline: as §2
[20] = system: SK-MEL-5; test: Anticancer activity against human SK-MEL-5 cells after 48 hrs by sulforhodamine B assay; assay type: functional; conditions: SK-MEL-5, 48 h; outline: as §2
[21] = system: HCT-116; test: Cytotoxicity against human HCT116 cells; assay type: cell-based; outline: as §1
[22] = system: SNB-75; test: Cytotoxicity against human SNB75 cells; assay type: cell-based; outline: as §4
[23] = system: RPMI-8226; test: Cytotoxicity against human RPMI8226 cells; assay type: cell-based; outline: as §1
[24] = system: ACHN; test: Anticancer activity against human ACHN cells after 48 hrs by sulforhodamine B assay; assay type: functional; outline: as §2
[25] = system: BT-549; test: Anticancer activity against human BT549 cells after 48 hrs by sulforhodamine B assay; assay type: functional; conditions: BT-549, 48 h; outline: as §2
[26] = system: K562; test: Cytotoxicity against human K562 cells; assay type: cell-based; outline: as §1
[27] = system: UO-31; test: Anticancer activity against human UO31 cells after 48 hrs by sulforhodamine B assay; assay type: functional; conditions: UO-31, 48 h; outline: as §3
[28] = system: HOP-62; test: Cytotoxicity against human HOP62 cells; assay type: cell-based; outline: as §1
[29] = system: A549; test: Anticancer activity against human A549 cells after 48 hrs by sulforhodamine B assay; assay type: functional; conditions: A549, 48 h; outline: as §2
[30] = system: UO-31; test: Cytotoxicity against human UO31 cells; assay type: cell-based; outline: as §4
[31] = system: RXF 393; test: Anticancer activity against human RXF393 cells after 48 hrs by sulforhodamine B assay; assay type: functional; conditions: RXF 393, 48 h; outline: as §2
[32] = system: 786-0; test: Cytotoxicity against human 786-0 cells; assay type: cell-based; outline: as §1
[33] = system: CCRF-CEM; test: Cytotoxicity against human CCRF-CEM cells; assay type: cell-based; outline: as §1

## Cc1ccc(C2=NNC(c3cc(Cc4ccc(O)c(C5CC(c6ccc(C)cc6)=NN5)c4)ccc3O)C2)cc1 (stereo not drawn)
[1]
  LC50: > 100 µM
[2]
  LC50: > 100 µM
[3]
  LC50: > 100 µM
[4]
  LC50: > 100 µM
[5]
  GI50: 3.3 µM
[6]
  LC50: > 100 µM
[7]
  GI50: 5.9 µM
[8]
  GI50: 5.36 µM
[9]
  LC50: > 100 µM
[10]
  GI50: 5.84 µM
[11]
  LC50: > 100 µM
[12]
  LC50: > 100 µM
[13]
  LC50: > 100 µM
[14]
  GI50: 8.28 µM
[15]
  GI50: 7.39 µM
[16]
  GI50: 6.36 µM
[17]
  LC50: > 100 µM
[18]
  LC50: > 100 µM
[19]
  GI50: 9.89 µM
[20]
  GI50: 1.76 µM
[21]
  LC50: 55.2 µM
[22]
  LC50: > 100 µM
[23]
  LC50: > 100 µM
[24]
  GI50: 5.56 µM
[25]
  GI50: 4.66 µM
[26]
  LC50: > 100 µM
[27]
  GI50: 4.29 µM
[28]
  LC50: > 100 µM
[29]
  GI50: 6.84 µM
[30]
  LC50: > 100 µM
[31]
  GI50: 4.18 µM
[32]
  LC50: > 100 µM
[33]
  LC50: > 100 µM
